Experimental findings from ChEMBL document CHEMBL2429774, “Synthesis and biological evaluation of novel 1,6-diaryl pyridin-2(1H)-one analogs” (Eur J Med Chem, 2013) are described below.

Assay [1] deals with HepG2. The experiment in a line: Cytotoxicity against human HepG2 cells after 72 hrs by spectrophotometry. The assay is classed as functional, cell-based. The note with it: HepG2, 72 h. Put shortly:
(§1)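 Cells grown as monolayers in DMEM with 10% FBS, penicillin and streptomycin at 37 °C, 5% CO₂. Seeded at 5 × 10³ cells/well and exposed for 72 h. Medium changed, then another day of incubation. XTT (1 mg/mL) plus PMS added in serum-free medium for 4 h at 37 °C, read at 492 nm. Percent of control growth = treated/control absorbance × 100 (n = 3). GI50 taken from the linear portion of the curve.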

The next assay concerns SK-OV-3. The experiment in a line: Cytotoxicity against human SKOV3 cells after 72 hrs by spectrophotometry. The assay is classed as functional, cell-based. The note with it: SK-OV-3, 72 h. In short, it runs like this:
as §1

For assay [2], the system named is HepG2. The experiment in a line: Cell cycle arrest in human HepG2 cells assessed as accumulation at G2/M phase at 62.5 nM after 24 hrs by flow cytometry. The assay is classed as functional, cell-based. Put shortly:
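After treatment, cells were harvested, washed in PBS and resuspended in 1 mL 0.1% sodium citrate containing 0.05 mg propidium iodide and 50 µg RNase for 30 min at room temperature in the dark. DNA content was measured by flow cytometry, with at least three experiments run.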
Background: A flow cytometer gives signals particle by particle.

Assay [3] relates to H22. The experiment in a line: Antitumor activity against mouse H22 cells transfected in nude mouse assessed as tumor growth inhibition at 50 mg/kg, qd after 7 days relative to control. The assay is classed as functional. The note with it: H22, 168 h, read-out: TGI. In short, it runs like this: (§2)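 Female SPF/ICR athymic nude mice, 4–5 weeks old (24 ± 2 g), received H22 cells (1 × 10⁶ per animal) s.c. into the armpit. Dosing started once tumors were detectable by fluorescent macro-imaging and was given once daily for 7 days. Animals were then killed and solid tumors excised and weighed. Inhibition = (mean vehicle tumor weight − mean treated)/mean vehicle × 100%. n = 6 per group at start.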

Assay [4] deals with H22. The experiment in a line: Antitumor activity against mouse H22 cells transfected in nude mouse assessed as tumor growth inhibition at 200 mg/kg, qd after 7 days relative to control. The assay is classed as functional. The note with it: H22, 168 h, read-out: TGI. In short, it runs like this:
as §2

The test system of assay [5] is H22. The experiment in a line: Antitumor activity against mouse H22 cells transfected in nude mouse assessed as tumor growth inhibition at 10 mg/kg, qd after 7 days relative to control. The note with it: H22, 168 h, read-out: TGI. The assay is classed as functional. Put shortly: as §2

Calls of active or inactive are those of the source. No cut-off for these calls is given here.

On to `COc1cc(-c2cccc(=O)n2-c2ccc(F)cc2)cc(OC)c1OC`, for which the IC50 (in general, the concentration at which inhibition is half-maximal) is above 100000 nM with HepG2 [1] and 9740 nM in the assay with SK-OV-3.

For `COc1cc(-c2cccc(=O)n2-c2ccc(C(F)(F)F)cc2)cc(OC)c1OC`, the figures for the IC50 in the assay with HepG2 [1] and with SK-OV-3 were 10200 nM and 1920 nM, respectively.

As to `COc1cc(-n2c(-c3ccc4c(c3)OCO4)cccc2=O)cc(OC)c1OC`, in the assay with HepG2 [2], the outcome was inactive. Further, the inhibition in vivo at 50 mg/kg with H22 [3] is 17%. Besides, the inhibition in vivo at 200 mg/kg in the assay on H22 [4] worked out at 27%. Besides, the IC50 was below 10 nM in the assay with HepG2 [1] and 64 nM with SK-OV-3.

`COc1ccc(-c2cccc(=O)n2-c2cc(OC)c(OC)c(OC)c2)cc1OC`: the IC50 turned out to be 513 nM in the assay with HepG2 [1] and 545 nM in the assay on SK-OV-3.

Take `COc1ccc(-n2c(-c3cc(OC)c(OC)c(OC)c3)cccc2=O)cc1`: the results for the IC50 with HepG2 [1] and in the assay with SK-OV-3 were 5740 nM and 1540 nM, respectively.

For `COc1cc(-n2c(-c3cccc(F)c3)cccc2=O)cc(OC)c1OC`, the figures for the IC50 in the assay on HepG2 [1] and in the assay with SK-OV-3 were 159 nM and 472 nM, respectively.

For `COc1ccc(-c2cccc(=O)n2-c2cc(OC)c(OC)c(OC)c2)cc1OCc1ccccc1`, the IC50 worked out at 269 nM in the assay on HepG2 [1] and 2310 nM with SK-OV-3.

For the compound `COc1cc(-c2cccc(=O)n2-c2ccncc2)cc(OC)c1OC`, the IC50 was determined as 2520 nM in the assay with HepG2 [1] and 3020 nM with SK-OV-3.

Turning to `COc1ccc(-n2c(-c3cc(OC)c(OC)c(OC)c3)cccc2=O)cc1OC`, the IC50 is 4870 nM in the assay with HepG2 [1] and 14300 nM in the assay on SK-OV-3.

As to `COc1cc(-n2c(-c3cccc4cc[nH]c34)cccc2=O)cc(OC)c1OC`, the IC50 in the assay with HepG2 [1] turned out to be 2400 nM; with SK-OV-3, 138 nM.

`COc1ccc(-c2cccc(=O)n2-c2cc(OC)c(OC)c(OC)c2)cc1O`: the result with HepG2 [2] was inactive. In addition, in the assay on H22 [3], the inhibition in vivo at 50 mg/kg came to 27%. Besides, the inhibition in vivo at 200 mg/kg in the assay on H22 [4] was 40%. Further, the IC50 with HepG2 [1] and in the assay on SK-OV-3 was below 10 nM throughout.

Turning to `COc1cc(-n2c(-c3ccc([N+](=O)[O-])cc3)cccc2=O)cc(OC)c1OC`, in the assay with HepG2 [2], the outcome was inactive. Besides, the inhibition in vivo at 50 mg/kg in the assay on H22 [3] stood at 31%. The inhibition in vivo at 200 mg/kg with H22 [4] stood at 61%. The values for the IC50 in the assay on HepG2 [1] and in the assay with SK-OV-3 were below 10 nM and 201 nM, respectively.

As for `COc1cc(-n2c(-c3ccc(OC(F)(F)F)cc3)cccc2=O)cc(OC)c1OC`, the values for the IC50 in the assay on HepG2 [1] and with SK-OV-3 were 1960 nM and 461 nM, respectively.

`COc1cc(-c2cccc(=O)n2-c2cccc(F)c2)cc(OC)c1OC`: the IC50 with HepG2 [1] was 73 nM; with SK-OV-3, 340 nM.

Take `CC(=O)O[C@H]1C(=O)[C@@]2(C)[C@H]([C@H](OC(=O)c3ccccc3)[C@]3(O)C[C@H](OC(=O)[C@H](O)[C@@H](NC(=O)c4ccccc4)c4ccccc4)C(C)=C1C3(C)C)[C@]1(OC(C)=O)CO[C@@H]1C[C@@H]2O` [PACLITAXEL]: the inhibition in vivo at 10 mg/kg with H22 [5] was 47%. Besides, the IC50 in the assay with HepG2 [1] came to 6 nM; in the assay with SK-OV-3, 12 nM.

For the compound `COc1cc(-n2c(-c3cccc(O)c3)cccc2=O)cc(OC)c1OC`, the IC50 in the assay on HepG2 [1] was found to be 34 nM; in the assay on SK-OV-3, 1460 nM.

As for `COc1cc(-n2c(-c3ccncc3)cccc2=O)cc(OC)c1OC`, the IC50 in the assay with HepG2 [1] and in the assay on SK-OV-3 was 1780 nM in each case.

Consider `COc1ccc(-n2c(-c3cc(OC)c(OC)c(OC)c3)cccc2=O)cc1O`, for which the IC50 with HepG2 [1] and with SK-OV-3 was 1220 nM each time.

For `COc1cc(-c2cccc(=O)n2-c2ccc3c(c2)OCO3)cc(OC)c1OC`, the IC50 with HepG2 [1] was 5410 nM; with SK-OV-3, 14000 nM.

Consider `COc1cc(-c2cccc(=O)n2-c2ccc([N+](=O)[O-])cc2)cc(OC)c1OC`, for which the 50% inhibitory concentration (IC50) in the assay with HepG2 [1] came to 941 nM; in the assay on SK-OV-3, 311 nM.

For `COc1cc(-c2cccc(=O)n2-c2cc(OC)c(OC)c(OC)c2)cc(OC)c1OC`, the IC50 with HepG2 [1] was 5460 nM; in the assay with SK-OV-3, 844 nM.

`COc1ccc(-c2cccc(=O)n2-c2cc(OC)c(OC)c(OC)c2)cc1C`: the IC50 in the assay with HepG2 [1] stood at 129 nM; with SK-OV-3 it was 583 nM.

Turning to `COc1ccc(-n2c(-c3cc(OC)c(OC)c(OC)c3)cccc2=O)cc1OCc1ccccc1`, the IC50 amounted to 3040 nM with HepG2 [1] and 25500 nM in the assay on SK-OV-3.

As for `COc1ccc(-c2cccc(=O)n2-c2cc(OC)c(OC)c(OC)c2)cc1`, in the assay on HepG2 [2], the result was inactive. Also, in the assay on H22 [3], the inhibition in vivo at 50 mg/kg stood at 41%. In addition, the inhibition in vivo at 200 mg/kg in the assay on H22 [4] was 54%. In addition, the IC50 in the assay on HepG2 [1] and with SK-OV-3 was below 10 nM in each case.
